# Source: article PMC6282775 (Journal of Clinical Pharmacology, 2018)
# Tests used:
# [1] = Clinical hepatic impairment study: total plasma PK of alectinib and M4; assay type: in vivo, human; settings: single 300-mg dose of alectinib
# CYP3A = settings: cited from earlier work
# [2] = Safety evaluations in the clinical study; assay type: in vivo, human
# Outline: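 Open-label, multicenter, parallel-group study in healthy subjects and subjects with moderate (Child-Pugh B) or severe (Child-Pugh C) hepatic impairment. Subjects fasted at least 10 h, then took one oral 300-mg capsule dose of test compound with water 30 min after starting a standard meal. No food for 4 h. Adverse events, vital signs, clinical laboratory tests and ECGs were recorded, with follow-up 7–10 days after dosing.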
# plasma proteins = settings: cited from earlier work
# Unbound fraction = assay type: in vivo, human; settings: for fraction unbound: human, plasma, oral, 300 mg, median value of individual mean fu%, plasma 6 and 12 hours postdose; for GMR of unbound AUC0‐∞ / GMR of unbound Cmax: single 300-mg dose of alectinib
# Outline: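 Single oral 300 mg dose given 30 min after the start of a standard ~514 kcal meal, after a ≥10 h fast. Plasma taken 6 and 12 h postdose was dialyzed in triplicate, and plasma and buffer were analysed by LC-MS/MS. Samples were spiked if levels were too low. fu% = unbound/total ×100, geometric mean of triplicates (outlier dropped if CV >45.0%). GMRs from ANOVA of log Cmax and AUC0‐∞, with matched controls as a random effect.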
# [3] = moderate hepatic impairment/matched healthy subjects
# [4] = severe hepatic impairment/matched healthy subjects
structure (smiles),measurement,setting,value
CCc1cc2c(cc1N1CCC(N3CCOCC3)CC1)C(C)(C)c1[nH]c3cc(C#N)ccc3c1C2=O [Alectinib],GMR of total AUC0‐∞,[1]; [3],160%
same,GMR of total Cmax,[1]; [3],128%
same,GMR of total AUC0‐∞,[1]; [4],220%
same,GMR of total Cmax,[1]; [4],100%
same,increase in exposure on coadministration of a potent CYP3A inhibitor,CYP3A,75%
same,"changes in vital signs, laboratory values, or electrocardiogram measurements","[2]; single oral 300 mg, during the study",No clinically significant changes
same,tolerability,"[2]; single oral dose of 300 mg, healthy subjects and subjects with moderate or severe hepatic impairment",well tolerated
same,protein binding in vitro,plasma proteins,≥ 99%
same,fraction unbound,Unbound fraction; healthy subjects matched for moderate,0.00206
same,fraction unbound,Unbound fraction; healthy subjects matched for severe,0.0014
same,fraction unbound,Unbound fraction; moderate hepatic impairment,0.00229
same,fraction unbound,Unbound fraction; severe hepatic impairment,0.00179
same,GMR of unbound AUC0‐∞,Unbound fraction; [3],186%
same,GMR of unbound Cmax,Unbound fraction; [3],148%
same,GMR of unbound AUC0‐∞,Unbound fraction; [4],285%
same,GMR of unbound Cmax,Unbound fraction; [4],130%
